Article PMC7216793 (Molecular pharmaceutics, 2020)

How the values were obtained:
[1] = oral dosages of 1000 mg/kg; cited from earlier work
[2] = kinetics of ring opening and closing by UV absorbance at 246 nm; format: physicochemical; conditions: UV 246 nm, aqueous 0.1 N HCl
Method in brief: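 Four replicate wells, each with 5 μL of 1 mM closed form plus 75 μL aqueous acid (0.1 N HCl; final 62.5 μM). A246 read every 30 s for 260 min, with a DMSO-containing buffer blank subtracted. Averaged absorbance-time curves (n = 4) were fitted by first-order kinetics to give k and half-life.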

[3] = 28 day dosing of 100 mg/kg; cited from earlier work
[4] = shake flask solubility at different pH, UV at 270 nm; format: physicochemical; conditions: 24 h shake flask
Method in brief: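 2 mg closed form in 200 μL buffered water was shaken 24 h in a closed vial. It was centrifuged 5 min at 16000 × g and supernatant pH was measured. Three 10 μL aliquots were diluted into 50:50 methanol/25 mM phosphate pH 10 and read at 270 nm. Concentration came from a calibration curve in the same diluent. Three independent measurements per pH.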

[5] = earlier work, no reference given; cited from earlier work
[6] = tested on: airway resistance induced with methacholine; conditions: airway resistance induced with 25 mg/ml methacholine; cited from earlier work
[7] = mass spectrometry analysis of pH dependent ratio of closed and open MIDD0301; format: physicochemical
Method in brief: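 Closed form at 50 μM in water was brought to pH 1 with 0.1 M HCl. It was then stepped up to pH 9 with 10% ammonium hydroxide, taking an aliquot at each pH. Aliquots stood 24 h at rt, then final pH was measured. Each was infused directly into the MS without LC or added solvent. Closed:open ratio came from peak heights at 414 and 432 m/z.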

[8] = pharmacokinetic study in mice: blood, lung and brain concentrations by LC-MS/MS; format: in vivo, Swiss Webster mice
Method in brief: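 Six-week-old female Swiss Webster mice (SPF) received closed or open form by intragastric gavage at 25 mg/kg in various vehicles (n = 4). At 60 min, heparinised blood was drawn by cardiac puncture and non-perfused brain and lungs were harvested. Samples were extracted in methanol with internal standard. Both forms were quantified by LC-MS/MS (C18; methanol/water, 0.1% formic acid; positive mode).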

[9] = tested on: asthmatic mice (ovalbumin sensitized and challenged model); conditions: cited from earlier work
[10] = logD oct/wat at different pH; format: physicochemical; conditions: 1-octanol/buffered water, 24 h
Method in brief: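 Shake-flask partition of the closed form. 200 μL of 2.5 mM in 1-octanol was added to 300 μL water-saturated octanol and 500 μL octanol-saturated buffer (pH 1–9). Vials were shaken overnight and left 1 h to separate. Aliquots of each layer were diluted in octanol or buffer and read at 270 nm (isosbestic). Concentrations came from per-phase calibration curves. Run in triplicate.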

[11] = spectrophotometric pH transition; format: physicochemical; conditions: absorbance difference at 252 and 292 nm vs pH
Method in brief: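 Closed or open form at 50 μM (1% DMSO), in buffers adjusted to 0.1 M ionic strength with KCl: 50 mM phosphoric acid pH 1–2, 50 mM acetate pH 3–5, 50 mM phosphate pH 6–8, 12.5 mM borate pH 9. After 24 h at rt, spectra were read 230–400 nm, DMSO blank subtracted (two experiments, duplicate). Summed absorbance differences at 252/292 nm vs pH were fitted by nonlinear regression.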

[12] = acid titration of basic MIDD0301 solution with 1 N HCl; format: physicochemical; conditions: 50 μM in 0.1 N NaOH, water with 30 % DMSO; nonlinear regression
[13] = kinetics of ring opening and closing by 1H-NMR; format: physicochemical; conditions: 0.1 N DCl in 50:50 D2O:d6-DMSO
[14] = tested on: ASM; conditions: cited from earlier work
[15] = mice, 25 mg/kg oral, 60 min, Entry 1: 2.5 % PEG400, 98 % HPMC (2 % in water), pH 6.1
[16] = mice, 25 mg/kg oral, 60 min, Entry 2: 40 % propylene glycol, 60 % HPMC (2 % in water), pH 5.9
[17] = mice, 25 mg/kg oral, 60 min, Entry 4: 2.5 % PEG400, 98 % HPMC (2 % in PBS, pH 7.4)
[18] = mice, 25 mg/kg oral, 60 min, Entry 4: 2.5 % PEG400, 98 % HPMC (2 % in PBS, pH 7.4), listed as Closed MIDD0301, 25 mg/kg
[19] = mice, 25 mg/kg oral, 60 min, Entry 4: 2.5 % PEG400, 98 % HPMC (2 % in PBS, pH 7.4), listed as closed MIDD0301, 25 mg/kg
[20] = mice, 25 mg/kg oral, 60 min, Entry 5: pretreatment with omeprazole (30 mg/kg), 2.5 % PEG400, 98 % HPMC (2 % in PBS)

C[C@H]1N=C(c2ccccc2F)c2cc(Br)ccc2-n2cnc(C(=O)O)c21 [MIDD0301]
CNS effects in sensorimotor studies [1]: no CNS effects
kacid, conversion of closed to open MIDD0301 ([2]; 62.5 μM): 0.142 min⁻¹
half-life in 0.1 N HCl [2]: 4.8 min
humoral immune response to T-dependent antigen dinitrophenyl-keyhole limpet haemocyanin [3]: no change
signs of toxicity [3]: no signs of toxicity
aqueous solubility ([4]; neutral pH): > 3000 µg/mL
aqueous solubility ([4]; pH 3.9): < 100 µg/mL
oral dosage required to achieve pharmacological effects [5]: 50 mg/kg
nebulized dose sufficient to overcome airway resistance [6]: 0.8 mg/kg
closed MIDD0301 remaining by MS ([7]; 0.1 N HCl, after 24 h): 10%
open MIDD0301 share by MS ([7]; pH 6, after 24 h): 17%
open MIDD0301 share by MS ([7]; pH 7 and higher, 24 h): 2%
calculated equilibrium pH (equal peak heights of closed and open form) ([7]; water, 24 h, MS 414 vs 432 m/z): 4.3
pH range in which the equilibrium between open and closed form was observed ([7]; water, MS): 4–5
percentage of open MIDD0301 in comparison to closed MIDD0301 ([8]; all biological samples, all formulations): ≤ 4%
Concentration of closed MIDD0301, Brain [8, 15]: 87 ± 27 nM
Concentration of open MIDD0301, Blood [8, 15]: 9 ± 3 nM
Concentration of open MIDD0301, Brain [8, 15]: 3 ± 1 nM
Concentration of open MIDD0301, Lung [8, 15]: 5 ± 2 nM
open MIDD0301, % of closed MIDD0301, Blood [8, 15]: 3%
open MIDD0301, % of closed MIDD0301, Brain [8, 15]: 2%
open MIDD0301, % of closed MIDD0301, Lung [8, 15]: 2%
concentration of open MIDD0301 as % of closed MIDD0301, all samples ([8]; mice, 25 mg/kg oral, 60 min, Entry 1, blood, lung, brain): 2–3%
Concentration of closed MIDD0301, Brain [8, 16]: 104 ± 42 nM
Concentration of open MIDD0301, Blood [8, 16]: 6 ± 2 nM
Concentration of open MIDD0301, Brain [8, 16]: 3 ± 1 nM
Concentration of open MIDD0301, Lung [8, 16]: 9 ± 2 nM
open MIDD0301, % of closed MIDD0301, Blood [8, 16]: 3%
open MIDD0301, % of closed MIDD0301, Brain [8, 16]: 3%
open MIDD0301, % of closed MIDD0301, Lung [8, 16]: 2%
Concentration of closed MIDD0301, Brain [8, 17]: 130 ± 24 nM
Concentration of open MIDD0301, Blood [8, 17]: 18 ± 14 nM
Concentration of open MIDD0301, Brain [8, 17]: 4 ± 3 nM
Concentration of open MIDD0301, Lung [8, 17]: 28 ± 19 nM
open MIDD0301, % of closed MIDD0301, Blood [8, 17]: 4%
open MIDD0301, % of closed MIDD0301, Brain [8, 17]: 3%
open MIDD0301, % of closed MIDD0301, Lung [8, 17]: 2%
Concentration of closed MIDD0301, Blood [8, 18]: 413 ± 116 nM
Concentration of closed MIDD0301, Lung [8, 18]: 1745 ± 1121 nM
Concentration of closed MIDD0301, Blood [8, 19]: 413 nM
Concentration of closed MIDD0301, Lung [8, 19]: 2046 nM
Concentration of closed MIDD0301, Blood [8, 20]: 516 ± 180 nM
Concentration of closed MIDD0301, Brain [8, 20]: 159 ± 33 nM
Concentration of closed MIDD0301, Lung [8, 20]: 2046 ± 1155 nM
Concentration of open MIDD0301, Blood [8, 20]: 20 ± 8 nM
Concentration of open MIDD0301, Brain [8, 20]: 4 ± 2 nM
Concentration of open MIDD0301, Lung [8, 20]: 32 ± 21 nM
open MIDD0301, % of closed MIDD0301, Blood [8, 20]: 4%
open MIDD0301, % of closed MIDD0301, Brain [8, 20]: 3%
open MIDD0301, % of closed MIDD0301, Lung [8, 20]: 2%
MIDD0301 in non-perfused brain as % of lung concentration ([8]; mice, oral, under these specific conditions (Conclusions)): less than 10%
IL-17A, IL-4 and TNFα in the lungs ([9]; asthmatic mice): reduction
airway hyperresponsiveness to methacholine challenge ([9]; oral 100 mg/kg): reduced airway hyperresponsiveness
eosinophil, CD4+ T cell and macrophage numbers in the lungs ([9]; oral 100 mg/kg): reduced
pH range of highest concentration in 1-octanol [10]: 2–5
pH of the spectrophotometric transition [11]: 4.34
pH of inflection, acid titration [12]: 4.69
kacid, conversion of closed to open MIDD0301 ([13]; 2.4 mM, pseudo first order): 0.050 min⁻¹
half-life of ring opening [13]: 13.7 min

CC(C)c1cccc(C(C)C)c1O [propofol]
effect on airway smooth muscle [14]: relaxed ASM
